Assay results: ChEMBL document CHEMBL1799936, “Azaphilones from the endophyte Chaetomium globosum” (2011)
≈ marks a conversion by molar mass, not a printed value. Calls of active or inactive are those of the source. The calls are words filed in the database; no cut-off is given here.

What was measured:
Enterococcus faecalis = assay: Antibiotic activity against cytolysin-positive Enterococcus faecalis MMH594 infected in intestine of Caenorhabditis elegans glp-4(bn2ts);sek-1(km4) mutant infection model assessed as nematode survival at 50 to 100 ug/mL after 168 hrs by liquid infection assay; assay type: functional, organism-based
Procedure, shortened: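 C. elegans glp-4(bn2ts);sek-1(km4) synchronized L4 to young adult worms, fed E. coli OP50, infected on E. faecalis MMH594 lawn, then moved to liquid medium (19% BHI, 80% M9, 80 μg mL-1 kanamycin, 1% DMSO) with compound at 100 and 50 μg mL-1 final. Survival scored at 3, 48, 120, 168 h. Ampicillin positive control.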

Globisporangium ultimum = assay: Antimicrobial activity against Pythium ultimum mycelia assessed as growth inhibition; assay type: functional
Pyricularia grisea = assay: Antimicrobial activity against Magnaporthe grisea mycelia assessed as growth inhibition; assay type: functional

Structure (SMILES) | Activity (Enterococcus faecalis) | MIC (Globisporangium ultimum) | MIC (Pyricularia grisea)
CC[C@H](C)/C=C/C1=CC2=C(Cl)C(=O)[C@@]3(C)OC(=O)C(C(=O)[C@@H](C)[C@H](C)O)=C3C2=CO1 | inactive | – | –
CC[C@H](C)/C=C/C1=CC2=CC(=O)[C@@]3(C)OC(=O)C(C(=O)[C@@H](C)[C@@H](C)O)=C3C2=CO1 | inactive | – | –
C/C=C(\C)C(=O)C1=C2C3=COC(/C=C/[C@@H](C)CC)=CC3=C(Cl)C(=O)[C@@]2(C)OC1=O | inactive | – | –
CC[C@H](C)/C=C/C1=CC2=C(Cl)C(=O)[C@@]3(C)OC(=O)[C@@H](C(=O)[C@@H](C)[C@H](C)O)[C@H]3C2=CO1 | inactive | – | –
C[C@H](O)[C@H](C)C(=O)[C@@H]1C(=O)O[C@]2(C)C(=O)C(Cl)=C3C=C(/C=C/[C@@H](C)[C@@H](C)O)OC=C3[C@H]12 | inactive | – | –
CC[C@H](C)/C=C/C1=CC2=C(Cl)C(=O)[C@@]3(C)OC(=O)C(C(=O)[C@@H](C)[C@@H](C)O)=C3C2=CO1 [CHAETOVIRIDIN A] | inactive | 33.3 µg/mL (≈ 76.9 µM) | 1.23 µg/mL (≈ 2.84 µM)
C/C=C(\C)C(=O)[C@@H]1C(=O)O[C@]2(C)C(=O)C(Cl)=C3C=C(/C=C/[C@@H](C)CC)OC=C3[C@H]12 | inactive | – | –
CC[C@H](C)/C=C/C1=CC2=C(Cl)C(=O)[C@@]3(C)OC(=O)C4=C(C(C)C(C)O)OC(O1)C2(O)C43O (stereo partly specified) | inactive | – | –
CC(O)C(C)C1(O)O[C@]2(C)C(=O)C(Cl)=C3C=C(/C=C/[C@@H](C)[C@@H](C)O)OC=C3[C@@H]2[C@@H]1C(=O)O (stereo partly specified) | inactive | – | –
CC[C@H](C)/C=C/C1=CC2=C(Cl)C(=O)[C@@]3(C)OC(=O)C(C(=O)[C@H](C)[C@@H](C)O)=C3C2=CO1 | inactive | – | –
CC[C@H](C)/C=C/C1=CC2=C(Cl)C(=O)[C@@]3(C)OC(O)(C(C)C(C)O)[C@@H](C(=O)O)[C@H]3C2=CO1 (stereo partly specified) [CHAETOVIRIDIN B] | inactive | 33.3 µg/mL (≈ 73.5 µM) | 1.23 µg/mL (≈ 2.72 µM)
CC[C@H](C)/C=C/C1=CC2=C(Cl)C(=O)[C@@]3(C)OC(=O)C(C(=O)[C@H](C)CC)=C3C2=CO1 | inactive | – | –
